Key:
[1] = biological target: Neuronal acetylcholine receptor; alpha4/beta2 (Rattus norvegicus, UniProt P09483+P12390); assay: Displacement of [3H]epibatidine from rat alpha4beta2 nAChR expressed in […] cells after 3 hrs; format: cell-based
[2] = biological target: T1, Neuronal acetylcholine receptor; alpha3/beta4 (Rattus norvegicus, UniProt P04757+P12392); assay: Displacement of [3H]epibatidine from rat alpha3beta4 nAChR expressed in […] cells after 3 hrs; format: cell-based
Rattus norvegicus [3] = organism: Rattus norvegicus; assay: Selectivity ratio of Ki for rat alpha3beta4 nAChR to Ki for rat alpha4beta2 nAChR
How it was run: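 KXα3β4R2 or KXα4β2R2 cells grown in DMEM with 10% FBS and 0.4 mg/mL geneticin at 37°C under 7.5% CO2. Cells were scraped, homogenised in Tris buffer and spun at 20,000 x g to give membranes. […] Ki was obtained from IC50 by Cheng-Prusoff.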

[4] = biological target: Neuronal acetylcholine receptor; alpha3/beta4 (Rattus norvegicus) (UniProt P04757+P12392); assay: Partial agonist activity at rat alpha3beta4 nAChR expressed in […] cells assessed as increase of calcium influx by FLIPR assay relative to control; format: functional, cell-based
How it was run: (§1)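 For functional assays, KXα3β4R2 cells (DMEM, 10% FBS, geneticin, 37°C, 7.5% CO2) were seeded into collagen-coated 96-well plates at about 50,000 cells/well. They grew to a confluent monolayer in 24 to 30 h before testing.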

[5] = biological target: T1, Neuronal acetylcholine receptor; alpha3/beta4; assay: Partial agonist activity at rat alpha3beta4 nAChR expressed in […] cells assessed as increase of calcium influx by FLIPR assay; format: functional, cell-based; how it was run: as §1
Rattus norvegicus [6] = organism: Rattus norvegicus; assay: Selectivity ratio of Ki for rat alpha3beta4 nAChR to Ki for alpha7 nAChR in rat brain membranes; format: cell membranes

T1 sequence (P04757 whole entry): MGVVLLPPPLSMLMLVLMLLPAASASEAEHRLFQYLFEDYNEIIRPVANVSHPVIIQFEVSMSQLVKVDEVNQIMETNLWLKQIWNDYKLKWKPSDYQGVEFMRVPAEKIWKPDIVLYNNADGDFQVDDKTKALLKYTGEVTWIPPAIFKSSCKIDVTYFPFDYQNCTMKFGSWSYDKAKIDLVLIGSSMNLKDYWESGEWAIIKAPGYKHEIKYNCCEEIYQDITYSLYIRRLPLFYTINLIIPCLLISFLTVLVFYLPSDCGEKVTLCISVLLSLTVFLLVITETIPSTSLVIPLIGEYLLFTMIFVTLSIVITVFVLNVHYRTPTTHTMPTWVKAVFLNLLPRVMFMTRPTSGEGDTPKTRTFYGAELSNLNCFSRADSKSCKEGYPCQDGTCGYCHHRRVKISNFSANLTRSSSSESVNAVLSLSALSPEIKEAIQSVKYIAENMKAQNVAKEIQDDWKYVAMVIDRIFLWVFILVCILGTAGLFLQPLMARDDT
T1 sequence (P12392 whole entry): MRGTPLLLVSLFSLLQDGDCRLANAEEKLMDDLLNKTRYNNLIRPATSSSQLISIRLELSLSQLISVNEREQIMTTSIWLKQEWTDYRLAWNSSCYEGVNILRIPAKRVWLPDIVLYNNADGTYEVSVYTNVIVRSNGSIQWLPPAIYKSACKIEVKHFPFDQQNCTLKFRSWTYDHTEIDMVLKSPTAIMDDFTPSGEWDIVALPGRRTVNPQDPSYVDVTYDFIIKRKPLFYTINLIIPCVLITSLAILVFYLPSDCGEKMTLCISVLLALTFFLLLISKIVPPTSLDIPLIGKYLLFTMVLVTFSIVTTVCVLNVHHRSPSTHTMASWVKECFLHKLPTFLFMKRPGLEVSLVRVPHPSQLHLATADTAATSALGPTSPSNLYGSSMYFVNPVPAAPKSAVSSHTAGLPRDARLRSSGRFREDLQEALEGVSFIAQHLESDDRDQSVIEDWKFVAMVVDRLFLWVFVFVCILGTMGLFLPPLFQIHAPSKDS
Chain of Neuronal acetylcholine receptor; alpha4/beta2 (P09483 whole entry): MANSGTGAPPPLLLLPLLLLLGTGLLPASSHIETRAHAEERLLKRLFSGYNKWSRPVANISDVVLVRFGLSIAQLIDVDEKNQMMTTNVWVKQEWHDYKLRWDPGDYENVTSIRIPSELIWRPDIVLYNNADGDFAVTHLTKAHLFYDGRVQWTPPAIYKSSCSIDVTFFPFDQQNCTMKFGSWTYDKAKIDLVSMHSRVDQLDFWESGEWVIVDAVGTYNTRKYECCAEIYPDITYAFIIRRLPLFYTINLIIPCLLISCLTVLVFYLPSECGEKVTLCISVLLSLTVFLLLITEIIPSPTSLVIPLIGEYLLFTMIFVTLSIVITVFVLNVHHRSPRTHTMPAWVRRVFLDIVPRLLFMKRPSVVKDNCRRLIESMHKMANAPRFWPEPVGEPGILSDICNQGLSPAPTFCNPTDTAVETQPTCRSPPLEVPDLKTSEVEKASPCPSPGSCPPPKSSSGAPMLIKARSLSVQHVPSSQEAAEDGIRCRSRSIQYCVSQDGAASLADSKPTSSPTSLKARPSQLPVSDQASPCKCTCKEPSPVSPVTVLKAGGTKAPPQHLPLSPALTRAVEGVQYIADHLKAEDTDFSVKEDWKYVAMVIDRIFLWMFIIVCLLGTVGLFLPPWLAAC
Chain of Neuronal acetylcholine receptor; alpha4/beta2 (P12390 whole entry): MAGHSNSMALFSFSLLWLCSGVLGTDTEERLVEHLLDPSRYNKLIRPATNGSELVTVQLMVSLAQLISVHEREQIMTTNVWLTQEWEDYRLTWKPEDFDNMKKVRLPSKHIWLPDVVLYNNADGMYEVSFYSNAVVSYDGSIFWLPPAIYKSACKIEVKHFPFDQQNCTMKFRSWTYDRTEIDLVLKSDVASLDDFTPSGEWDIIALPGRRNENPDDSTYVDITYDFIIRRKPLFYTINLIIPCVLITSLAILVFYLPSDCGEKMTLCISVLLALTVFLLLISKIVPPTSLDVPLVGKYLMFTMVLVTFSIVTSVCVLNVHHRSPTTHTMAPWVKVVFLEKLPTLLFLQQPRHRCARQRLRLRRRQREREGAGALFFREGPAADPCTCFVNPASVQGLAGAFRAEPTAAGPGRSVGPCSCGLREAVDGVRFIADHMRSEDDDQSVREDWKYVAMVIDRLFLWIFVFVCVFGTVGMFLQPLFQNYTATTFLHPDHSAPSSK

SMILES | Ki [1] [µM] | Ki [2] [µM] | further results
CCC(C)(C)C1CCC(N2CCC(C3C(=O)Nc4ccccc43)CC2)CC1 (stereo not given) | > 10 | > 10 | –
CC1CN(Cc2ccccc2)CCC1N1C(=O)Cc2ccccc21 (stereo not given) | > 10 | > 10 | –
CN1C2CCC1CC(N1C(=O)Cc3ccccc31)C2 (stereo not given) | > 100 | – | –
O=C1Cc2ccccc2N1C1CC2CC(C1)N(Cc1ccccc1)C2 (stereo not given) | > 10 | 1.84 | –
CC(c1ccc(C2CCCCC2)cc1)N1CCC(N2C(=O)Cc3ccccc32)CC1 (stereo not given) | > 10 | > 10 | –
O=C1Cc2ccccc2N1C1CC2CCCC(C1)N2 (stereo not given) | > 100 | – | –
C1=C(c2cccnc2)CC2CCC1CN2Cc1ccccc1 (stereo not given) | – | – | Ratio Ki (Rattus norvegicus [3]): 100; Emax [4]: 72%; EC50 [5]: 2 µM; Ratio Ki (Rattus norvegicus [6]): 200
CN1C2C=C(c3cccnc3)CC1CCC2 (stereo not given) | 0.0104 | – | Emax [4]: 44%; EC50 [5]: 4.8 µM
CN1CC2CC1CC(N1C(=O)Cc3ccccc31)C2 (stereo not given) | > 10 | > 10 | –
CN1C2CCCC1CC(N1C(=O)Cc3ccccc31)C2 (stereo not given) | > 100 | – | –

From ChEMBL document CHEMBL1275396 (J Med Chem, 2010)
